Results on six compounds are retold here after ChEMBL document CHEMBL4020839, “Class I HDAC Inhibitors Display Different Antitumor Mechanism in Leukemia and Prostatic Cancer Cells Depending on Their p53 Status” (J Med Chem, 2018).

By IC50 is commonly meant the concentration that inhibits the measured activity by half. What is called EC50 is the midpoint of the concentration-response curve. A lower EC50 goes with higher potency in that assay.

The structures appear in SMILES notation. Calls of active or inactive are those of the source. The calls are words filed in the database; no cut-off is given here.

For experiment [1], the target named is T1, Histone deacetylase 2 (Homo sapiens, UniProt Q92769). The experiment in a line: Inhibition of full length recombinant human C-terminal FLAG/His-tagged HDAC2 expressed in baculovirus expression system using Boc-Lys(acetyl)-AMC as substrate preincubated for 90 mins followed by substrate addition measured after 2 hrs by fluorescence assay. The procedure, abridged: (§1)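 Recombinant HDAC2 preincubated with serial compound dilutions at 30 °C for 15, 30, 60 or 90 min. Boc-Lys(acetyl)-AMC added and reaction run 2 h at 30 °C, then stopped with trypsin/TSA developer. Fluorescence read at 360/460 nm; IC50 from variable-slope fit of control-normalized inhibition.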

Experiment [2] has as its target T1, Histone deacetylase 2. The experiment in a line: Inhibition of full length recombinant human C-terminal FLAG/His-tagged HDAC2 expressed in baculovirus expression system using Boc-Lys(acetyl)-AMC as substrate preincubated for 1 hr followed by substrate addition measured after 2 hrs by fluorescence assay. A digest of the protocol: (§2)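 Recombinant HDAC incubated with serial compound dilutions at 30 °C for 1 h. Reaction run 2 h at 30 °C, stopped with developer containing trypsin and TSA. Fluorescence read after 30 min at 360/460 nm. Inhibition relative to control wells; IC50 from variable-slope fit.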

The target of experiment [3] is T1, Histone deacetylase 2. The experiment in a line: Inhibition of full length recombinant human C-terminal FLAG/His-tagged HDAC2 expressed in baculovirus expression system using Boc-Lys(acetyl)-AMC as substrate preincubated for 60 mins followed by substrate addition measured after 2 hrs by fluorescence assay. A digest of the protocol: as §1
Experiment [4] has as its target T2, Histone deacetylase 1 (Homo sapiens, UniProt Q13547). Briefly: Inhibition of full length recombinant human C-terminal FLAG/His-tagged HDAC1 expressed in baculovirus expression system using Boc-Lys(acetyl)-AMC as substrate preincubated for 90 mins followed by substrate addition measured after 2 hrs by fluorescence assay. The procedure, abridged: (§3)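 Recombinant HDAC1 was preincubated with serially diluted inhibitor at 30 °C for the stated time. Boc-Lys(acetyl)-AMC was then added and the reaction ran 2 h at 30 °C. It was stopped with a trypsin/trichostatin A developer, and fluorescence was read 30 min later (ex 360/em 460 nm). Inhibition was taken relative to control wells, and IC50 came from a variable-slope log(inhibitor)–normalized response fit.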

For experiment [5], the target named is T2, Histone deacetylase 1. The experiment in a line: Inhibition of full length recombinant human C-terminal FLAG/His-tagged HDAC1 expressed in baculovirus expression system using Boc-Lys(acetyl)-AMC as substrate preincubated for 60 mins followed by substrate addition measured after 2 hrs by fluorescence assay. The procedure, abridged: as §3
Experiment [6] addresses T2, Histone deacetylase 1. The experiment in a line: Inhibition of full length recombinant human C-terminal FLAG/His-tagged HDAC1 expressed in baculovirus expression system using Boc-Lys(acetyl)-AMC as substrate preincubated for 15 mins followed by substrate addition measured after 2 hrs by fluorescence assay. A digest of the protocol:
as §3

Experiment [7] concerns the target T1, Histone deacetylase 2. The experiment in a line: Mixed-type inhibition of full length recombinant human C-terminal FLAG/His-tagged HDAC2 expressed in baculovirus expression system using Boc-Lys(acetyl)-AMC as substrate preincubated for 2 hrs followed by substrate addition measured after 2 hrs by Lineweaver-Burk plot analysis. The procedure, abridged:
(§4)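 Recombinant human HDAC2 or HDAC3 incubated 2 h at 30 °C with inhibitor at several concentrations in HDAC buffer. Serially diluted Boc-Lys(acetyl)-AMC added for 2 h, then quenched with 5 mg/mL trypsin and 1 μM TSA. Fluorescence read at 360/460 nm. Vmax and Km from Michaelis–Menten fits, shown as Lineweaver–Burk plots.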

For experiment [8], the target named is T1, Histone deacetylase 2. The experiment in a line: Inhibition of full length recombinant human C-terminal FLAG/His-tagged HDAC2 expressed in baculovirus expression system using Boc-Lys(acetyl)-AMC as substrate preincubated for 15 mins followed by substrate addition measured after 2 hrs by fluorescence assay. The procedure, abridged:
as §1

For experiment [9], the target named is T2, Histone deacetylase 1. Briefly: Inhibition of full length recombinant human C-terminal FLAG/His-tagged HDAC1 expressed in baculovirus expression system using Boc-Lys(acetyl)-AMC as substrate preincubated for 1 hr followed by substrate addition measured after 2 hrs by fluorescence assay. A digest of the protocol: as §2
The target in experiment [10] is T1, Histone deacetylase 2. The experiment in a line: Inhibition of full length recombinant human C-terminal FLAG/His-tagged HDAC2 expressed in baculovirus expression system using Boc-Lys(acetyl)-AMC as substrate preincubated for 30 mins followed by substrate addition measured after 2 hrs by fluorescence assay. The procedure, abridged: as §1
Experiment [11] has as its target Histone deacetylase 3/Nuclear receptor corepressor 2 (HDAC3/NCoR2) (Homo sapiens) (UniProt O15379+Q9Y618). The experiment in a line: Mixed-type inhibition of full length recombinant human C-terminal His-tagged HDAC3/N-terminal GST-tagged NCOR2 co-expressed in baculovirus expression system using Boc-Lys(acetyl)-AMC as substrate preincubated for 2 hrs followed by substrate addition measured after 2 hrs by Lineweaver-Burk plot analysis. A digest of the protocol:
as §4

Experiment [12] addresses T3, Protein deacetylase HDAC6 (Homo sapiens, UniProt Q9UBN7).
T3 sequence (Q9UBN7 whole entry): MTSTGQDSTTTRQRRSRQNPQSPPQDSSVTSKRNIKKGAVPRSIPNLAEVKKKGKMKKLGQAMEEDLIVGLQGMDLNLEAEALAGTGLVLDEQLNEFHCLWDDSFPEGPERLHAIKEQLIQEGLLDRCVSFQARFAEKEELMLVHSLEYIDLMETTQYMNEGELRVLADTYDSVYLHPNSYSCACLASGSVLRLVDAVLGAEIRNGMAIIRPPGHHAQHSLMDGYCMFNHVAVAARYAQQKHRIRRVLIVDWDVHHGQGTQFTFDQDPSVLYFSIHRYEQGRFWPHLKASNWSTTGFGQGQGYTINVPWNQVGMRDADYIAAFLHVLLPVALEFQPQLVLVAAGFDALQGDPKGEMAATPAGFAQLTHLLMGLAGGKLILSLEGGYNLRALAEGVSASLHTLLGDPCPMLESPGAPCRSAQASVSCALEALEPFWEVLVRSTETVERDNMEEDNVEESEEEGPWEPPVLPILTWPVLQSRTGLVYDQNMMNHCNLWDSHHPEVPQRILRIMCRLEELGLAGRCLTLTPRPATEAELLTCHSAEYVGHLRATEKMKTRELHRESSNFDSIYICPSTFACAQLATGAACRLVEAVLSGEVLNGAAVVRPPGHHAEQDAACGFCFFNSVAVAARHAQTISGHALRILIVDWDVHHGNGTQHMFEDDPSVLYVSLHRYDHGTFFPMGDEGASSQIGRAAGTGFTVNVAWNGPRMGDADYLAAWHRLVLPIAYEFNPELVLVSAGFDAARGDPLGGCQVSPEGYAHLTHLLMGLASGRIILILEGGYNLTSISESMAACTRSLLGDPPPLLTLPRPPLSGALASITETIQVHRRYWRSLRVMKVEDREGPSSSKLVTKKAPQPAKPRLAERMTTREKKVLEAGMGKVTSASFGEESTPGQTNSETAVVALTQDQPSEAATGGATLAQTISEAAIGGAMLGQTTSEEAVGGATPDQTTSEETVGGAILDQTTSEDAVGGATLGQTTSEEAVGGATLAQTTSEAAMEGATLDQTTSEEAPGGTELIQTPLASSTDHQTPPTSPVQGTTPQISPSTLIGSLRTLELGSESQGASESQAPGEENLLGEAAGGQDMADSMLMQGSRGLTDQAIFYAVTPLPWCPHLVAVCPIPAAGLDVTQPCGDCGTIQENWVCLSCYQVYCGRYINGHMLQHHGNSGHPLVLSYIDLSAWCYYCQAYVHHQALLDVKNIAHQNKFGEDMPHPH
The experiment in a line: Inhibition of HDAC6 (unknown origin) using Boc-Lys(acetyl)-AMC as substrate preincubated for 1 hr followed by substrate addition measured after 2 hrs by fluorescence assay. The procedure, abridged: as §2

The target in experiment [13] is T4, Histone deacetylase 3/Nuclear receptor corepressor 2 (HDAC3/NCoR2) (Homo sapiens, UniProt O15379). Briefly: Inhibition of full length recombinant human C-terminal His-tagged HDAC3/N-terminal GST-tagged NCOR2 co-expressed in baculovirus expression system using Boc-Lys(acetyl)-AMC as substrate preincubated for 1 hr followed by substrate addition measured after 2 hrs by fluorescence assay. A digest of the protocol:
as §2

For experiment [14], the target named is T4, Histone deacetylase 3/Nuclear receptor corepressor 2 (HDAC3/NCoR2). The experiment in a line: Inhibition of full length recombinant human C-terminal His-tagged HDAC3/N-terminal GST-tagged NCOR2 co-expressed in baculovirus expression system using Boc-Lys(acetyl)-AMC as substrate preincubated for 15 mins followed by substrate addition measured after 2 hrs by fluorescence assay.

Experiment [15] has the same target. Briefly: Inhibition of full length recombinant human C-terminal His-tagged HDAC3/N-terminal GST-tagged NCOR2 co-expressed in baculovirus expression system using Boc-Lys(acetyl)-AMC as substrate preincubated for 60 mins followed by substrate addition measured after 2 hrs by fluorescence assay.
In experiment [16] the target is T2, Histone deacetylase 1. Briefly: Inhibition of full length recombinant human C-terminal FLAG/His-tagged HDAC1 expressed in baculovirus expression system using Boc-Lys(acetyl)-AMC as substrate preincubated for 30 mins followed by substrate addition measured after 2 hrs by fluorescence assay.
For experiment [17], the target named is T4, Histone deacetylase 3/Nuclear receptor corepressor 2 (HDAC3/NCoR2). The experiment in a line: Inhibition of full length recombinant human C-terminal His-tagged HDAC3/N-terminal GST-tagged NCOR2 co-expressed in baculovirus expression system using Boc-Lys(acetyl)-AMC as substrate preincubated for 30 mins followed by substrate addition measured after 2 hrs by fluorescence assay.

Experiment [18] has the same target. The experiment in a line: Inhibition of full length recombinant human C-terminal His-tagged HDAC3/N-terminal GST-tagged NCOR2 co-expressed in baculovirus expression system using Boc-Lys(acetyl)-AMC as substrate preincubated for 90 mins followed by substrate addition measured after 2 hrs by fluorescence assay.
A further experiment concerns MV4-11. The experiment in a line: Antiproliferative activity against human MV4-11 cells after 48 hrs by CellTiter-Blue assay. It counts as functional, cell-based. The settings on record: MV4-11, 48 h. A general note: Alamar Blue is a resazurin reagent that responds to reducing activity.

T2 sequence (Q13547 whole entry): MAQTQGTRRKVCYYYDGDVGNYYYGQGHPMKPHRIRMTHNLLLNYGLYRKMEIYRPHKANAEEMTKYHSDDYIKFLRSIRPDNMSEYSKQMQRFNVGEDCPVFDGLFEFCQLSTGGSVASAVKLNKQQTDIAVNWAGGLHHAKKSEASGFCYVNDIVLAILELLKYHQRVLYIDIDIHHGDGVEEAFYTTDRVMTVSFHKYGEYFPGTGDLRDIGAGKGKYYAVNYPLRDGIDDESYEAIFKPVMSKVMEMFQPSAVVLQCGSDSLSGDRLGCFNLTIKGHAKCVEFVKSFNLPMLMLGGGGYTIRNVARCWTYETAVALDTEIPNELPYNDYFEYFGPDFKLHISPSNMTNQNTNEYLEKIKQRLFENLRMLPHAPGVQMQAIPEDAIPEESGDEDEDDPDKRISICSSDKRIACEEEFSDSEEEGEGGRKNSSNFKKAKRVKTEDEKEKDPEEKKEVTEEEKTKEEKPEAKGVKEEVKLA
T4 sequence (O15379 whole entry): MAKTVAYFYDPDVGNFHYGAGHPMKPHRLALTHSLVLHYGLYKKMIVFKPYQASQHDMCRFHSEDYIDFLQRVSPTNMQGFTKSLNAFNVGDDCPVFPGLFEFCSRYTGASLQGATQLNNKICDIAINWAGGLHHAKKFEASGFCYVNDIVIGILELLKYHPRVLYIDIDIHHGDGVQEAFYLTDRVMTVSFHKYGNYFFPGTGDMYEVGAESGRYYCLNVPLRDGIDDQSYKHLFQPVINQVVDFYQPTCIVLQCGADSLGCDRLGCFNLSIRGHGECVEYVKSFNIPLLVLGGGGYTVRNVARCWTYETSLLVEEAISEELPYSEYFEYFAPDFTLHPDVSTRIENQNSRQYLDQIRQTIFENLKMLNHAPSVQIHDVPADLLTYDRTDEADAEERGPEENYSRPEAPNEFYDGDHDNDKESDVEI
T4 sequence (Q9Y618 whole entry, further chain): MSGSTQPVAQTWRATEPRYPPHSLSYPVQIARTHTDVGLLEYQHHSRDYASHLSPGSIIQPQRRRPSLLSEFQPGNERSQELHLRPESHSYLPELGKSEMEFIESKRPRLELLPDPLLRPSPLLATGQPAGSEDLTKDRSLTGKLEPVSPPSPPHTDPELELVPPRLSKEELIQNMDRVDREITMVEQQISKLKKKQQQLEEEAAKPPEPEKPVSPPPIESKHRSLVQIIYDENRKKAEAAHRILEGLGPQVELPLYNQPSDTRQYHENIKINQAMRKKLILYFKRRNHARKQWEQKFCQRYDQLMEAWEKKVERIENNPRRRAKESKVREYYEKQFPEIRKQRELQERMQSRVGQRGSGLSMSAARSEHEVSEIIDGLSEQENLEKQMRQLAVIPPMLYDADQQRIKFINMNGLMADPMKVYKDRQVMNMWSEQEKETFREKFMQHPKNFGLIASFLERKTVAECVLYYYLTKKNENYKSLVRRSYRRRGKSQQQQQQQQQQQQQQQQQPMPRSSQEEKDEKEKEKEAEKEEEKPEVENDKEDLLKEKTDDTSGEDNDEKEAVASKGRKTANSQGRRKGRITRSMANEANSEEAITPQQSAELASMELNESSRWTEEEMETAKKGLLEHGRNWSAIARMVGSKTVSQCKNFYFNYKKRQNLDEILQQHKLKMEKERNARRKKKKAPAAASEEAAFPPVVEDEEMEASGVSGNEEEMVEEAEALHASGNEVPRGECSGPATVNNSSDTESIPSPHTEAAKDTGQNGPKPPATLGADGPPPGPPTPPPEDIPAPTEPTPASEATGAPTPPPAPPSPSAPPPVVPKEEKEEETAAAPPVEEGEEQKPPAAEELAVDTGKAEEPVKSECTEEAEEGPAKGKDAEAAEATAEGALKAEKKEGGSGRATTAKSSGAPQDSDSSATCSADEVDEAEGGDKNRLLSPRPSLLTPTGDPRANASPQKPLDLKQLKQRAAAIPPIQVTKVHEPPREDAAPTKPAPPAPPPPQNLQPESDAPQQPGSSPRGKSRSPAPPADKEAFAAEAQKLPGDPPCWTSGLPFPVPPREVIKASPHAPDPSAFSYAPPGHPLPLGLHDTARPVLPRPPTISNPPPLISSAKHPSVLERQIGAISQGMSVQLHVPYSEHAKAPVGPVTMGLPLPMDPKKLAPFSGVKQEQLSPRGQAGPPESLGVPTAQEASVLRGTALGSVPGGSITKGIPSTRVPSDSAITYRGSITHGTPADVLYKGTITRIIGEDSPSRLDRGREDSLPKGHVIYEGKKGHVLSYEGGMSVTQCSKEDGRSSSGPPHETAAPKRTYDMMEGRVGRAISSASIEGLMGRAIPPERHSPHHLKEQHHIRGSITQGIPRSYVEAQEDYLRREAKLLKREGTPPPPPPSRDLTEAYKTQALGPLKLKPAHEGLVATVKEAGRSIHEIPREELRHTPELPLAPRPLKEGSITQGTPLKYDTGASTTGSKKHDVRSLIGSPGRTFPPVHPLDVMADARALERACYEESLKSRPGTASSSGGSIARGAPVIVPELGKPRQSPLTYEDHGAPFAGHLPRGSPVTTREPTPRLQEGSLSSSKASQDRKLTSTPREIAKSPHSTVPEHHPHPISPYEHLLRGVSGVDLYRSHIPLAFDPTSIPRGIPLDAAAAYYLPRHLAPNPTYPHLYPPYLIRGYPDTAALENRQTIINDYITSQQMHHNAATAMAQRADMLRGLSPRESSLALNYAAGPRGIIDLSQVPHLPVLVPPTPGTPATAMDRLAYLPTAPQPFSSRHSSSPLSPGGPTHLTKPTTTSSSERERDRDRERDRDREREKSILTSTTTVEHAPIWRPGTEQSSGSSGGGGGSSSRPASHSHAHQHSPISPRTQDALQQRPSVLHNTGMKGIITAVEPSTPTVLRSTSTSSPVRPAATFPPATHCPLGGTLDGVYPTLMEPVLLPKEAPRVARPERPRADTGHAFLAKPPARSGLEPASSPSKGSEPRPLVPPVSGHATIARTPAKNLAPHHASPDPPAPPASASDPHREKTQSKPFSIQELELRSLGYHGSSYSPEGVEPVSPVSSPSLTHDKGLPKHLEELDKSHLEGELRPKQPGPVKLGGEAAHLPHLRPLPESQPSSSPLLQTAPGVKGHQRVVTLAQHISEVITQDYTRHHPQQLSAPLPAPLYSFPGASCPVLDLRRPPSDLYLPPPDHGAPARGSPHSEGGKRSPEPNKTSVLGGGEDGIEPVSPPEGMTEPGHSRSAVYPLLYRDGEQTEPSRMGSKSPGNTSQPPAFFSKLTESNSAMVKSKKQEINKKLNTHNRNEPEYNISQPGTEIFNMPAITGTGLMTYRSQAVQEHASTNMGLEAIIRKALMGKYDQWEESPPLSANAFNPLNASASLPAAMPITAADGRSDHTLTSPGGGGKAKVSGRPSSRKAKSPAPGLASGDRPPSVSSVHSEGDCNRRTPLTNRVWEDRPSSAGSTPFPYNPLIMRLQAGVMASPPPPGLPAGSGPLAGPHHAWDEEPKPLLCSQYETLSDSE
T1 sequence (Q92769 whole entry): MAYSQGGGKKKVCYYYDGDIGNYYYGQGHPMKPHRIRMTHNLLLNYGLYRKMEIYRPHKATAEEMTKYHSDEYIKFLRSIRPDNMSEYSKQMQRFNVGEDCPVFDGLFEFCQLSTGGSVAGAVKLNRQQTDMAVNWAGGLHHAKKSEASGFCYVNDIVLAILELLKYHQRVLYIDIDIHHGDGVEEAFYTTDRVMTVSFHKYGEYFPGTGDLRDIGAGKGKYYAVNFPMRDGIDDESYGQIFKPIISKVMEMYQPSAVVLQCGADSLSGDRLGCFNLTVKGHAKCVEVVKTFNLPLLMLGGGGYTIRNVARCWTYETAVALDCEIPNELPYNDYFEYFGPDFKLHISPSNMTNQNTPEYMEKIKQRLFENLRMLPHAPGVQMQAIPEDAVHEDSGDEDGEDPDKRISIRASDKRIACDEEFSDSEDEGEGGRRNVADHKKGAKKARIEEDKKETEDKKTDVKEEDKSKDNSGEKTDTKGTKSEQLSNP

With `CCCNNC(=O)c1ccc(CNC(=O)[C@H](Cc2c[nH]c3ccccc23)NC(=O)c2ccc(OC)cc2)cc1`, the IC50 on Histone deacetylase 2 [1] is 194 nM; on Histone deacetylase 2 [2] it was 287 nM; on Histone deacetylase 2 [3] it was 260 nM; on Histone deacetylase 1 [4], 32.9 nM; on Histone deacetylase 1 [5], 50.1 nM; at Histone deacetylase 1 [6], 91.2 nM. Further, the half-maximal inhibitory concentration (IC50) was 424 nM at Histone deacetylase 2 [8], 63.3 nM at Histone deacetylase 1 [9], 367 nM at Histone deacetylase 2 [10] and above 100000 nM in [12]. The inhibition entry (at Histone deacetylase 2 [7]; in [11]) was “Active” each time.
With `CCCNNC(=O)CCCCCCCNC(=O)[C@H](Cc1c[nH]c2ccccc12)NC(=O)c1ccc(OC)cc1`, the IC50 at Histone deacetylase 2 [2] was 199 nM; in experiment [13] it was 12.1 nM; at Histone deacetylase 1 [9], 52.8 nM; in experiment [12] it was above 100000 nM.
Taken in the same sequence, the figures for `CCNNC(=O)c1ccc(CNC(=O)[C@H](Cc2c[nH]c3ccccc23)NC(=O)c2ccc(OC)cc2)cc1` were 88.8 nM, 34.9 nM, 95.5 nM and 393 nM.
As for `COc1ccc(C(=O)N[C@@H](Cc2c[nH]c3ccccc23)C(=O)NCc2ccc(C(=O)Nc3ccccc3N)cc2)cc1`, the IC50 was 121 nM on Histone deacetylase 2 [1]; 169 nM at Histone deacetylase 2 [3]; 939 nM in experiment [14]; 34.5 nM on Histone deacetylase 1 [4]; 184 nM in experiment [15]; 49.8 nM at Histone deacetylase 1 [5]. Moreover, the IC50 came to 99.9 nM at Histone deacetylase 1 [6]; 64.9 nM on Histone deacetylase 1 [16]; 348 nM at Histone deacetylase 2 [8]; 433 nM in [17]; 135 nM in [18]; 252 nM at Histone deacetylase 2 [10]. In experiment [12], this compound showed an IC50 above 100000 nM. Moreover, the inhibition result (at Histone deacetylase 2 [7]; in [11]) was “Active” throughout.
For `CCCNNC(=O)/C=C/c1ccc(OC[C@H](Cc2c[nH]c3ccccc23)NC(=O)c2ccc(OC)cc2)cc1`, the 50% inhibitory concentration (IC50) on Histone deacetylase 2 [2] is 283 nM; in experiment [13], 2.82 nM; at Histone deacetylase 1 [9], 28.9 nM; in [12] it was above 100000 nM. In the experiment on MV4-11, this compound came in with an EC50 of 243 nM.
For the compound `CCCCCNNC(=O)c1ccc(CNC(=O)[C@H](Cc2c[nH]c3ccccc23)NC(=O)c2ccc(OC)cc2)cc1`, the 50% inhibitory concentration (IC50) is 332 nM at Histone deacetylase 2 [2], 10.9 nM in [13], 29.8 nM at Histone deacetylase 1 [9] and above 100000 nM in experiment [12].
